Results reported in article PMC7224360 (Peptide science (Hoboken, N.J.), 2018).
Entries after “also recorded” stand apart in the source; their conditions may differ.

Experiments:
[1] = test system: adenylyl cyclase (AC6) in N18TG2 cells; test: Inhibition of forskolin-stimulated cAMP accumulation in N18TG2 cells; type: cell-based; conditions: for Inhibition of cAMP accumulation at 100 µM versus IL4 or IL4pSer402: forskolin 1 µM, peptide 100 µM, n=3
Gαo (N18TG2 membranes) = test: [35S]GTPγS binding, antibody-capture SPA, Gαo, N18TG2 membranes; type: biochemical
Summary of the method: (§1)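 N18TG2 neuroblastoma membranes (5 µg protein) were incubated with [35S]GTPγS plus WIN55212–2 (1 µM), unphosphorylated IL4 peptide (100 µM) or phosphopeptides (20–100 µM). Captured by SPA with anti-Gαo (n=3–4) or anti-Gαi3 (n=3–5) antibody. Specific binding (CPM) = total minus non-specific. Normalised to mean WIN55212–2 stimulation as 100%. Mean ± SEM; one-way ANOVA with Dunnett's post hoc test.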

Gαi3 (N18TG2 membranes) = test: [35S]GTPγS binding, antibody-capture SPA, Gαi3, N18TG2 membranes; type: biochemical; conditions: for [35S]GTPγS binding to Gαi3 compared with IL4: N18TG2 membranes (5 µg protein), peptides up to 100 µM, IL4 100 µM, n=3-5
Summary of the method: as §1

[2] = cited from earlier work
Gi/o = conditions: cited from earlier work
[3] = test system: cAMP (Gi/o pathway); Chinese hamster ovary cells without CB1R; conditions: cited from earlier work
NMR secondary structure = type: physicochemical; conditions: average of representative NMR conformers, SDS micelles
Summary of the method: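 Test peptides at 5 mM in 90% H2O/10% D2O, pH 4.5, with perdeuterated SDS (300 mM) added to give a peptide:detergent ratio of 1:60. 1D spectra were recorded at 300–320 K. DQF-COSY, TOCSY and NOESY spectra were acquired, with 340 ms NOESY used for restraints (1.8–2.7, 1.8–3.5 or 1.8–5 Å). CYANA generated 50 structures and the 20 with lowest target function were kept. Structures were energy-minimised and refined with 3JHNHα-derived dihedrals. Secondary shifts are relative to random-coil values.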

[4] = Circular dichroism spectropolarimetry in membrane-mimetic solvents; type: physicochemical; conditions: 75 μM peptide; for CD conformation in phosphate buffer: Na2HPO4/KH2PO4 buffer, pH 7.0; for CD conformation in SDS: SDS in phosphate buffer; for CD conformation in methanol: methanol (up to 50%); for CD isodichroic point: SDS titration
[5] = at reported concentrations, ANOVA, Dunnett's

Compound: CCCCCCC(C)(C)c1ccc([C@@H]2C[C@H](O)CC[C@H]2CCCO)c(O)c1 [CP55940, reference compound]
- Effect of SR141716 on inhibition of cAMP accumulation by CP55940 ([1]; N18TG2 cells, CP55940 versus CP55940 plus SR141716, **P<0.005): Significant difference was found between CP55940 and CP55940 plus SR141716
- CP55940-inhibited cAMP with versus without bradykinin, significance ([1]; forskolin 1 µM or secretin 30 nM, *P<0.05, **P<0.005, n=3–7): significant difference was found comparing the effect of CP55940 with and without BK

Compound: Cc1c(C(=O)c2cccc3ccccc23)c2cccc3c2n1[C@H](CN1CCOCC1)CO3 [WIN55212–2, reference compound]
- % over stimulation by WIN55212–2, Go (Gαo (N18TG2 membranes); WIN55212–2 1 µM, N18TG2 membranes, anti-Gαo SPA, mean ± SEM): 19±2.8%
- Significance of Gαo stimulation versus basal (Gαo (N18TG2 membranes); [5]): significantly different from basal
- Significance of Gi3 stimulation by WIN55212–2 versus IL4 (Gαi3 (N18TG2 membranes); ANOVA, Dunnett's, **P<0.005): significantly different compared to IL4 in Gi3
- % over stimulation by WIN55212–2, Gi3 (Gαi3 (N18TG2 membranes); WIN55212–2 1 µM, N18TG2 membranes, anti-Gαi3 SPA, mean ± SEM): 62.7 ±6.6%
- Significance of Gαi3 stimulation versus basal (Gαi3 (N18TG2 membranes); [5]): significantly different from basal

Compound: CN(C)CCCn1cc(C2=C(c3c[nH]c4ccccc34)C(=O)NC2=O)c2ccccc21 [bisindolylmaleimide 1, reference compound]
- Effect of PKC inhibitor on bradykinin augmentation of CP55940 response ([1]; N18TG2 cells, bisindolylmaleimide I 100 nM, bradykinin 100 nM, Fig. 7C): reversed by the PKC inhibitor

Compound: RSKDLRHAFRSMFPSSE [IL4]
- Conformation of unphosphorylated IL4 in SDS micelles ([2]; SDS micelles, CD and NMR): induced significant helical structure
- CD conformation of unphosphorylated IL4 in aqueous environment ([2]; aqueous): random coil conformation
- Autonomous G protein activation (Gi/o): can activate G proteins autonomously as a pepducin
- Reduction of cAMP levels ([3]; CB1R-independent): able to reduce cAMP levels in a CB1R-independent manner
- Functional activity in absence of CB1R expression ([3]; Chinese hamster ovary cells without CB1R): still functional
- Distance between Cα carbons of Arg401 and Glu417 (NMR secondary structure): 26 Å

Compound: RSKDLRHAFRSMFPpSSE [IL4pSer415]
- Inhibition of cAMP accumulation at 100 µM versus IL4 or IL4pSer402 ([1]; N18TG2 cells): inhibited cAMP accumulation to a greater extent than IL4 or IL4pSer402; also recorded: more efficaciously than IL4 and IL4pSer402
- CD conformation in 90% TFE [4]: a slight shift toward helicity was initiated
- CD conformation in phosphate buffer [4]: random coil
- CD conformation in SDS [4]: induction of α-helix in SDS
- CD conformation in TFE [4]: random coil
- CD conformation in methanol [4]: random coil
- [35S]GTPγS binding to Gαi3 compared with IL4 (Gαi3 (N18TG2 membranes)): more efficacious than IL4; also recorded: higher efficacy than IL4
- Distance between Cα carbons of Arg401 and Glu417 (NMR secondary structure): 21.52 Å

Compound: RSKDLRHAFRpSMFPSSE [IL4pSer411]
- Significance of Gαo stimulation versus WIN55212–2 and IL4 (Gαo (N18TG2 membranes); ANOVA, Dunnett's, ***P<0.0001): significantly different compared to WIN55212–2 and IL4
- [35S]GTPγS binding to Gαo, fold greater than WIN55212–2 or IL4 (Gαo (N18TG2 membranes); N18TG2 membranes, WIN55212–2 1 µM, IL4 100 µM): 3 fold
- Inhibition of cAMP accumulation at 100 µM versus IL4 or IL4pSer402 ([1]; N18TG2 cells): inhibited cAMP accumulation to a greater extent than IL4 or IL4pSer402; also recorded: more efficaciously than IL4 and IL4pSer402
- CD conformation in phosphate buffer [4]: random coil structure
- CD conformation in SDS [4]: characteristics of α-helical structure
- CD isodichroic point [4]: 203 nm
- CD conformation in TFE [4]: random coil structure
- CD conformation in methanol [4]: random coil structure
- CD negative minimum wavelength in phosphate buffer ([4]; phosphate buffer pH 7.0): 198 nm
- Significance of Gi3 stimulation versus WIN55212–2 (not versus IL4) (Gαi3 (N18TG2 membranes); ANOVA, Dunnett's, *P<0.05): significantly different compared to WIN55212–2 but not IL4
- [35S]GTPγS binding to Gαi3 compared with IL4 (Gαi3 (N18TG2 membranes)): more efficacious than IL4
- Distance between Cα carbons of Arg401 and Glu417 (NMR secondary structure): 23.68 Å

Compound: RpSKDLRHAFRSMFPSSE [IL4pSer402]
- CD conformation in 90% TFE [4]: α-Helical conformation
- CD conformation in SDS [4]: α-Helical conformation
- CD isodichroic point [4]: 203 nm
- Lowest TFE concentration inducing helical conformation ([4]; CD): 40 % TFE
- Methanol concentration at which helical conformation is induced ([4]; CD): 50 % methanol
- [35S]GTPγS binding to Gαi3 compared with IL4 (Gαi3 (N18TG2 membranes)): not different between IL4 and IL4pSer402
- Distance between Cα carbons of Arg401 and Glu417 (NMR secondary structure): 23.61 Å
